Apaf-1 act = human Apaf-1 activation | O14727 | Apaf-1 apoptosome caspase-3 activation, DEVD-Rh110 fluorescence; active compounds read low | activity change, negative = activation, % at 20 µM | 330,000 tested, 0.31% active;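 active means activity change at or below -40% at 20 µM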
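Material: reconstituted apoptosome of Apaf-1, cytochrome c, caspase-9, procaspase-3; times: 30 min preincubation, 50 min reaction, room temperature; measured by: fluorescence, 540 nm emission, 480 nm excitation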
Rh110 interf act = Rh110 signal interference in Apaf-1 activator counter-screen. AID 504616. shares compounds with Apaf-1 act. 980 tested, under 10 active. fluorescence interference (activity change), % at 20 µM, hits read low. Rh110 fluorescence interference, quenched caspase reaction, Ex480/Em540;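 active means mean activity change at or below -40% when tested at 20 µM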
Apaf-1 act conf = confirmation of human Apaf-1 activators; shares compounds with Apaf-1 act; reconstituted apoptosome caspase-3 activity, DEVD-Rh110 fluorescence; active compounds read low; AID 504617; 980 tested, 5% active; activity change, negative = activation, % at 20 µM;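 active means mean activity change at or below -40%, meaning activation of 40% or more, at 20 µM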
Starred values were filed as active, the others as inactive. Not all results are given here.

For CCCCCn1c(NC(=O)c2ccco2)c(C(=O)OCC)c2nc3ccccc3nc21 the results were Apaf-1 act 92.2.
Screening C=CCn1c(O)c(C(C)=Nc2ccc(C(=O)O)cc2)c(=O)[nH]c1=O returned Apaf-1 act -77.3*, Rh110 interf act -1.5 and Apaf-1 act conf 12.5.
CCOC(=O)C(O)(c1ccc(N(C)C(=O)c2ccc(Cl)c(Cl)c2)cc1)C(F)(F)F (stereo not drawn) was read as Apaf-1 act -190.2*, Rh110 interf act -2.0 and Apaf-1 act conf 22.9.
Screening Cc1c(C(=O)Nc2ccccc2)cc(-c2ccccc2)n1CCCN1CCOCC1 returned Apaf-1 act -201.2*, Rh110 interf act -1.8 and Apaf-1 act conf 9.7.
For CCCOC(=O)c1ccc(-[n+]2c(-c3ccccc3)cc(-c3ccccc3)cc2-c2ccccc2)cc1 the results were Apaf-1 act 47.4.
`CNc1ccc2nc3ccccc3[n+](C)c2c1` gave Apaf-1 act 88.9.
Screening NC(N)=N/N=C/c1ccc(N(c2ccccc2)c2ccccc2)cc1 returned Apaf-1 act 61.5.
`c1ccc(-c2[nH]c[n+](CC3CO3)c2-c2ccccc2)cc1` (stereo not drawn) gave Apaf-1 act 51.1.
Screening COCCNC(=O)c1c(NC(=O)c2ccc(Br)o2)n(Cc2ccccc2)c2nc3ccccc3nc12 returned Apaf-1 act 67.3.
Screening CCCCCCCSc1cc(OC)c(CCN(C)C)cc1OC returned Apaf-1 act 56.3.
For Nc1cncc(C(=O)O)c1 the results were Apaf-1 act 40.8.
`COc1cc2c(cc1OC)-c1c(OC)c(OC)cc3c1[C@H](C2)N(C)CC3` gave Apaf-1 act 94.5.
`Clc1ccc(C(c2ccc(Cl)cc2)n2cc[n+](CC(OCc3ccc(Cl)cc3Cl)c3ccc(Cl)cc3Cl)c2)cc1` (stereo not drawn) gave Apaf-1 act 89.5.
For CCOC(=O)c1c(NS(=O)(=O)c2ccccc2)n(CCCOC)c2nc3ccccc3nc12 the results were Apaf-1 act 96.5.
Screening O=c1[nH]c2ccccc2n1C1CCN(CCCC(c2ccc(F)cc2)c2ccc(F)cc2)CC1 returned Apaf-1 act 55.6.
CCOc1ccc(Cl)cc1CNCCc1ccc(F)cc1 was read as Apaf-1 act -43.7*, Rh110 interf act -1.1 and Apaf-1 act conf 11.4.
`CCN(CC)c1ccc(N=Cc2c(O)n(-c3cc(OC)ccc3OC)c(=O)[nH]c2=O)cc1` gave Apaf-1 act 48.5.
`CCN(CCO)c1ccc(N=Cc2c(O)n(C)c(=S)[nH]c2=O)cc1` gave Apaf-1 act 51.2.
`O=c1cc(C2CCNCC2)[nH][nH]1` gave Apaf-1 act 58.0.
Screening CC[C@@H]1C(=O)OC[C@@H]1Cc1cncn1C returned Apaf-1 act -0.1.
For Nc1c(C(=O)NC2CCCC2)c2nc3ccccc3nc2n1CC1CCCO1 (stereo not drawn) the results were Apaf-1 act 94.4.
For CNCCc1nc(N)n[nH]1 the results were Apaf-1 act -73.9*, Rh110 interf act 4.0 and Apaf-1 act conf 11.9.
`Cc1ccc(C[n+]2c(-c3ccc(C)cc3)cc(-c3ccc(C)cc3)cc2-c2ccc(C)cc2)cc1` gave Apaf-1 act 78.5.
CCCNC1=C(C)C(=O)C2=C(C1=O)C(COC(N)=O)[C@]1(OC)C3NC3CN21 (stereo partly drawn) was read as Apaf-1 act 56.5.
c1cncc(C2Nc3cccc4cccc(c34)N2)c1 was read as Apaf-1 act 42.1.
